Our source for the Km, Kd and IC50 values is publication PMC11822521 (ACS Omega, 2025).

Assay [1] has as its target T1, VHR (Homo sapiens, UniProt P51452). Description: Michaelis–Menten kinetic assay of VHR with OMFP. The class given is biochemical. Particulars: read-out: Michaelis–Menten constant (Km); OMFP as substrate of VHR. In outline:
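Full-length human His8-VHR expressed in E. coli, fixed at 2.5 nM, with OMFP titrated. Enzyme preincubated 20 min at room temperature, then substrate added. Fluorescence (ex 485/em 535 nm) read kinetically for 10 min. Initial velocities were background-corrected against no-enzyme wells and fitted to the Michaelis–Menten equation.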

In assay [2] the target is T1, VHR. In words: Isothermal titration calorimetry. The class given is binding. Particulars: dissociation constant (KD), ITC; mean of two independent experiments ± SEM. In outline: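 Run at 25 °C on full-length human VHR (His8-tagged, E. coli-expressed, Ni-NTA purified). Protein was 60–285 μM in PBS with 5% DMSO in the cell. Test compound (0.3–5 mM in the same buffer) was added as 20 injections of 6 μL. Baseline came from compound injected into buffer alone. KD was the mean of two independent runs.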
On the technique in general: Isothermal titration calorimetry measures the heat released or taken up as one component is titrated into another.

In assay [3] the target is T1, VHR. Description: VHR dose–response inhibition assay with OMFP substrate. The class given is biochemical. In outline:
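Ten-point curves, 100 μM to 5 nM final, in triplicate, with DMSO vehicle. Human His8-VHR (2.5 nM final) in pH 6 Bis-tris buffer with DTT and Tween-20 was preincubated with compound 20 min at room temperature. Reaction started with OMFP (6 μM final) and read at ex 485/em 535 nm for 10 min. Slopes were normalized to no-enzyme and vehicle controls and fitted to a four-parameter variable-slope model.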

Structures are written as SMILES.

T1 sequence (P51452 whole entry): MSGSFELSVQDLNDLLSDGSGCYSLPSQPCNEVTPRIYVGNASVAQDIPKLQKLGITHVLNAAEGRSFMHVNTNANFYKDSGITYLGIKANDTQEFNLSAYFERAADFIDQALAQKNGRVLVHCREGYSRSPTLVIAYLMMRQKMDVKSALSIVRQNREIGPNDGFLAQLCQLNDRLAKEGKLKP

Broadly, the Km is the substrate concentration at which the rate is half of its maximum. As to `COc1ccc2c(c1)Oc1cc(OP(=O)(O)O)ccc1C21OC(=O)c2ccccc21` (stereo not drawn) [OMFP, 3-O-methylfluorescein phosphate], the Km at VHR [1] stood at 5.4 µM.

The Kd is the free concentration of one partner at which half of the binding sites on the other are occupied at equilibrium, for simple one-to-one binding. A low value points to a tighter complex. In general, IC50 refers to the concentration that inhibits the measured activity by half. A lower IC50 goes with greater potency. As for `O=P(O)(O)C(F)(F)c1cccc(-c2cccc(-c3cscn3)c2)c1` [SBP-4929, (Difluoro(3′-(thiazol-4-yl)-[1,1′-biphenyl]-3-yl)methyl)phosphonic Acid], the dissociation constant (Kd) on VHR [2] is 7.6 ± 0.2 µM. Besides, the half-inhibitory concentration (IC50) at VHR [3] was determined as 4.1 ± 1.8 µM.
